Among the data in ChEMBL document CHEMBL1137724, “2-Azetidinone derivatives: design, synthesis and evaluation of cholesterol absorption inhibitors” (2009) are Activity values, retold here.

The structures appear in SMILES notation.

The test system of assay [1] is Hamster. The assay can be described thus: Hypocholesterolemic effect in high cholesterol-fed hamster assessed as increase in HDL-cholesterol at 50 mg/kg, po for 7 days. In kind it is functional, Cricetinae. Put shortly:
(§1)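 Blood was collected at sacrifice on the last dosing day for lipid analysis. Plasma total cholesterol and HDL-C were measured by a commercial kit using a modified cholesterol oxidase method.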

Assay [2] concerns Hamster. In words: Hypocholesterolemic effect in high cholesterol-fed hamster assessed as reduction in plasma total cholesterol at 50 mg/kg, po for 7 days. In kind it is functional, Cricetinae. Further details: scale not given: the % may be the effect or the level left. Put shortly:
as §1

For `COc1ccc([C@@H]2[C@@H](CCC(=O)Nc3ccc(Cl)cc3)C(=O)N2c2ccc(OC)cc2)cc1` (relative stereo), the Activity in the assay on Hamster [1] stood at 20.1%; in the assay on Hamster [2] it was 16.3%.

On to `O=C1[C@H](CC[C@H](O)c2ccc(F)cc2)[C@@H](c2ccc(O)cc2)N1c1ccc(F)cc1` [EZETIMIBE], for which the Activity came out at 37.3% in the assay on Hamster [1] and 48.7% in the assay on Hamster [2].

In the case of `COc1ccc([C@@H]2[C@@H](CCC(=O)Nc3ccc(C)cc3)C(=O)N2c2ccc(C)cc2)cc1` (relative stereo), the Activity is 23.9% in the assay on Hamster [1] and 18.7% in the assay with Hamster [2].

As to `COc1ccc([C@@H]2[C@@H](CCC(=O)Nc3ccc(C)cc3)C(=O)N2c2ccc(OC)cc2)cc1`, the Activity with Hamster [1] (50 mg/kg) worked out at 21.7%; with Hamster [2] (50 mg/kg), 28.1%.

For `COc1ccc([C@H]2[C@H](CCC(=O)Nc3ccc(Cl)cc3)C(=O)N2c2ccc(C)cc2)cc1` (relative stereo), the Activity amounted to 17.8% with Hamster [1] and 26.3% with Hamster [2].

For `Cc1ccccc1N1C(=O)[C@H](CCC(O)(c2ccc(F)cc2)c2ccc(F)cc2)[C@H]1c1ccc2c(c1)OCO2`, the Activity with Hamster [1] was 24.8%; in the assay on Hamster [2], 10.4%.

Consider `COc1ccc([C@@H]2[C@@H](CCC(O)(c3ccccc3)c3ccccc3)C(=O)N2c2ccc(F)cc2)cc1` (relative stereo), for which the values for the Activity in the assay with Hamster [1] and in the assay with Hamster [2] were 35% and 16.3%, respectively.

`COc1ccc(N2C(=O)[C@H](CCC(O)(c3ccc(F)cc3)c3ccc(F)cc3)[C@H]2c2cc3c(cc2Br)OCO3)cc1`: the values for the Activity with Hamster [1] and in the assay with Hamster [2] were 31.8% and 19.8%, respectively.

For the molecule `COc1ccc([C@@H]2[C@@H](CCC(=O)Nc3ccc(C)cc3)C(=O)N2c2ccc(OC)cc2)cc1` (relative stereo), the Activity in the assay with Hamster [1] (50 mg/kg) stood at 12.4%; in the assay on Hamster [2] (50 mg/kg) it was 20.9%.

`COc1ccc([C@@H]2[C@@H](CCC(=O)Nc3ccc(C)cc3)C(=O)N2c2ccccc2)cc1`: in the assay with Hamster [1] (50 mg/kg), the Activity was 22.1%.

Regarding `COc1ccc([C@@H]2[C@@H](CCC(O)(c3ccccc3)c3ccccc3)C(=O)N2c2ccccc2C)cc1`, the Activity in the assay on Hamster [1] was determined as 14.5%; with Hamster [2] it was 34.8%.

With `O=C1[C@H](CCC(O)(c2ccccc2)c2ccccc2)[C@@H](c2ccc3c(c2)OCO3)N1c1ccc(Cl)cc1` (relative stereo), the Activity with Hamster [1] was found to be 11.4%; in the assay on Hamster [2], 28.7%.

With `COc1ccc([C@@H]2[C@@H](CCC(=O)Nc3ccc(Cl)cc3)C(=O)N2c2ccc(C)cc2)cc1`, the Activity in the assay with Hamster [1] was determined as 13.7%; with Hamster [2], 31.6%.

In the case of `COc1ccc([C@@H]2[C@@H](CCC(O)(c3ccc(F)cc3)c3ccc(F)cc3)C(=O)N2c2ccc(Br)cc2)cc1` (relative stereo), the Activity worked out at 32.9% with Hamster [1] and 11.2% in the assay on Hamster [2].

For the molecule `COc1ccc([C@@H]2[C@@H](CCC(=O)Nc3ccc(C)cc3)C(=O)N2c2ccccc2)cc1` (relative stereo), the Activity in the assay on Hamster [1] (50 mg/kg) is recorded as 13.9%.
